Source: article PMC10928850 (RSC Advances, 2024)
≈ marks a conversion by molar mass, not a printed value.

Experiments:
[1] = DPPH radical scavenging activity; settings: mean ± SE, three replicates
[2] = Total antioxidant capacity; settings: mean ± SE, three replicates
β-glucosidase = assay: β-Glucosidase enzyme inhibition; type: biochemical; settings: mean ± SE, three replicates; for β-Glucosidase Inhibition (%): at the same concentration
[3] = target: acetylcholinesterase (AChE) (Homo sapiens, UniProt P22303); assay: Acetylcholinesterase inhibition, Ellman's method; type: biochemical; settings: for AChE Inhibition (%): at the same concentration, mean ± SE, three replicates
[4] = ABTS radical scavenging assay; settings: at equal concentrations; mean ± SE, three replicates
[5] = system: human lung (A549) cancer cell line; assay: MTT cytotoxicity, lung cancer A549; type: cell-based; settings: A549, 48 h, read-out: IC50 Lung cancer (A549)
Outline: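 Human lung A549 cells, run alongside Caco-2 colon cancer and normal WI-38 lung cells, were exposed to test compound. Viability was read by MTT, with optical density at 590. IC50 and percentage growth inhibition were computed with IC50 calculation software.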

proteinase (trypsin) = assay: Anti-arthritic: proteinase inhibitory activity; type: biochemical; settings: at the same concentration; mean ± SE, three replicates
[6] = system: human colon (Caco-2) cancer cell line; assay: MTT cytotoxicity, colon cancer Caco-2; type: cell-based; settings: for IC50: Homo sapiens, Caco-2, 48 h, read-out: IC50 Colon cancer (Caco-2); for Therapeutic index (TI) Colon cancer (Caco-2): IC50 on the normal cells (WI-38)/IC50 on the cancer cells (Caco-2)
[7] = system: bovine serum albumin (BSA); assay: Anti-arthritic: inhibition of protein denaturation; settings: inhibitory effect, at the same concentration; mean ± SE, three replicates
[8] = system: normal lung (WI-38) cell line; assay: MTT cytotoxicity, normal lung WI-38; type: cell-based; settings: Homo sapiens, WI-38, 48 h, read-out: IC50 Normal lung (WI-38)
Iron reducing power = settings: mean ± SE, three replicates
Outline: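 Reducing power was measured by the Oyaizu method and expressed in μg mL−1, with ascorbic acid as the standard.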

α-glucosidase enzyme = assay: Electrophoretic α-glucosidase pattern; type: biochemical; settings: enzyme treated at concentration equivalent to IC50
α-amylase = target: T1, α-amylase (Sus scrofa, UniProt P00690); assay: α-Amylase enzyme inhibition; type: biochemical; settings: at the same concentration; mean ± SE, three replicates
T1 sequence (P00690 16-511): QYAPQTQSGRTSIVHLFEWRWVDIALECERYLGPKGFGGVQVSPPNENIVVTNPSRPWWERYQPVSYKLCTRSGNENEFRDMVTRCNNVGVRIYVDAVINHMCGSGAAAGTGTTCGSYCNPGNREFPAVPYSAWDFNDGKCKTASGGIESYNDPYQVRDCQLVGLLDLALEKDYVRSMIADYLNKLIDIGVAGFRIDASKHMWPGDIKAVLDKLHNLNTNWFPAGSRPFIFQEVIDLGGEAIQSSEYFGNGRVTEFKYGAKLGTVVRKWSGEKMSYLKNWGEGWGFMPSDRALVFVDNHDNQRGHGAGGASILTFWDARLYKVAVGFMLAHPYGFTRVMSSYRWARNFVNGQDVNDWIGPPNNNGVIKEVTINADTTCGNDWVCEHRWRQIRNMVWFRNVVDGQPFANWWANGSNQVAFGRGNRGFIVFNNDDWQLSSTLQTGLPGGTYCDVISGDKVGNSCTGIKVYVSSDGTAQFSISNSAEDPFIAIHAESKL

α-glucosidase = α-glucosidase (Saccharomyces cerevisiae, UniProt P53341); assay: α-Glucosidase enzyme inhibition; type: biochemical; settings: at the same concentration; mean ± SE, three replicates
Sequence of α-glucosidase (P53341 whole entry): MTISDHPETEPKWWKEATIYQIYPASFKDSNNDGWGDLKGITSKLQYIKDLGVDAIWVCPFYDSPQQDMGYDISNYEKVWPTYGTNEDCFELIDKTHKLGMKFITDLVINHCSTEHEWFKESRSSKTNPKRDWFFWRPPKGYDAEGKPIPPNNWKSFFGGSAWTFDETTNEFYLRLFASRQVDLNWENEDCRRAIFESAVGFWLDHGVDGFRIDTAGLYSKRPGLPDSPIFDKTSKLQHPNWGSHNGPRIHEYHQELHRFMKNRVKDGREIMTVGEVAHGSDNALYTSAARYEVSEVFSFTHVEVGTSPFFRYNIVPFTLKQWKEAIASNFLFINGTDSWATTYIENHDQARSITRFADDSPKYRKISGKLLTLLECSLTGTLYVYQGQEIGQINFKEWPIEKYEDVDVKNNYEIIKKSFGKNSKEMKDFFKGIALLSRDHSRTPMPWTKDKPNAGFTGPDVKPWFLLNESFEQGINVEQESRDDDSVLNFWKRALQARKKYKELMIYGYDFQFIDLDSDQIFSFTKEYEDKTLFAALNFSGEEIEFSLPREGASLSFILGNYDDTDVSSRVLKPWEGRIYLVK

Sequence of acetylcholinesterase (AChE) (P22303 32-614, species assumed): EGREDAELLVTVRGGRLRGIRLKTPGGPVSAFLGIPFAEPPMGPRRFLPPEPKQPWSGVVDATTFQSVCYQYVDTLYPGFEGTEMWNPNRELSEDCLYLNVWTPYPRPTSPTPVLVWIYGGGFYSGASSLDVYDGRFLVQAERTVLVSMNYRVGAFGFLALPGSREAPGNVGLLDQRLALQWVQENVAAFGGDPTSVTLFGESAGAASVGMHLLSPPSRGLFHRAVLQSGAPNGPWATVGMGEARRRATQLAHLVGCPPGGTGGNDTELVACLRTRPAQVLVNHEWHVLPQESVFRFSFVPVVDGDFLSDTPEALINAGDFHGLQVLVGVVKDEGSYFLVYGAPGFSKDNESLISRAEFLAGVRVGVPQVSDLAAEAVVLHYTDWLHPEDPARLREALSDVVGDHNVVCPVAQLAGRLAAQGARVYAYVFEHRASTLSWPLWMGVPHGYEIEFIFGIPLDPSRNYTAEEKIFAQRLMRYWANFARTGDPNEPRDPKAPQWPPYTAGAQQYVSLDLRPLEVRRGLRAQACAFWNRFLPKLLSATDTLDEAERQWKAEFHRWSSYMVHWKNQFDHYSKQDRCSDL

SMILES	Scavenging activity DPPH IC50 [1] [µg/mL]	Antioxidant activity TAC [2] [mg gallic acid per g]	β-Glucosidase Inhibition (%) (β-glucosidase)	β-Glucosidase IC50 (β-glucosidase) [µg/mL]	IC50 [3] [mM]	AChE Inhibition (%) [3] [%]	Scavenging activity ABTS (%) [4] [%]	IC50 [5] [µg/mL]	Anti-arthritic activity: Inhibition of proteinase (%) (proteinase (trypsin))	IC50 [6] [µg/mL]	Therapeutic index (TI) Colon cancer (Caco-2) [6]	Anti-arthritic activity: Proteinase denaturation (%) [7] [%]	IC50 [8] [µg/mL]	Antioxidant activity IRP (Iron reducing power) [µg/mL]	α-glucosidase band (45 KDa) Qty (Band Quantity) (α-glucosidase enzyme)	α-Amylase Inhibition (%) (α-amylase)	α-Glucosidase Inhibition (%) (α-glucosidase)
COc1ccc(Nc2nn3c(-c4ccccc4)ccnc3c2C(=O)Nc2ccccc2)cc1 [12a]	19.63 ± 0.04	30.58 ± 0.07	7.67 ± 0.01	6470 ± 10	7.67	14.92 ± 0.02	25.28 ± 0.06	47.8 (≈ 110 µM)	14.91 ± 0.03	38.1 (≈ 87.6 µM)	3.5	16.24 ± 0.04	134 (≈ 308 µM)	17.29 ± 0.04			
O=C1O[C@H]([C@@H](O)CO)C(O)=C1O [Ascorbic acid, reference compound]	4.05 ± 0.01						39.09 ± 0.09										
C[C@H]1O[C@H](O[C@H]2[C@H](O)[C@@H](O)[C@@H](O[C@H]3[C@H](O)[C@@H](O)C(O)O[C@@H]3CO)O[C@@H]2CO)[C@H](O)[C@@H](O)[C@@H]1N[C@H]1C=C(CO)[C@@H](O)[C@H](O)[C@H]1O (stereo partly shown) [Acarbose]			47.70 ± 0.01	1070 ± 10											completely decreasing the protein band	65.95 ± 0.01	55.45 ± 0.01
COc1cccc2c1C(=O)c1c(O)c3c(c(O)c1C2=O)C[C@@](O)(C(=O)CO)C[C@@H]3O[C@H]1C[C@H](N)[C@H](O)[C@H](C)O1 [Doxorubicin, reference compound]								31.3 (≈ 57.6 µM)		28.4 (≈ 52.3 µM)	2.67		76 (≈ 140 µM)				
COc1ccc(Nc2nn3c(-c4ccccc4)ccnc3c2C(=O)Nc2ccc(Cl)cc2)cc1 [12b]	18.33 ± 0.04	31.27 ± 0.07	9.66 ± 0.02	5180 ± 10	6.7	16.00 ± 0.04	28.23 ± 0.06	40.5 (≈ 86.3 µM)	16.25 ± 0.04	29.8 (≈ 63.3 µM)	10.24	17.55 ± 0.04	305 (≈ 649 µM)	17.97 ± 0.04			
O=C(O)Cc1ccccc1Nc1c(Cl)cccc1Cl [Diclofenac sodium, reference compound]									41.88 ± 0.09								
